Active and inactive are the calls of the source. The rule behind the calls is not given here.
Columns and labels:
[1] = target: T1, Serine/threonine-protein kinase 3 (Homo sapiens, UniProt Q13188); test: Inhibition of MST2 (unknown origin) in presence of ATP by enzymatic assay
T1 sequence (Q13188 whole entry): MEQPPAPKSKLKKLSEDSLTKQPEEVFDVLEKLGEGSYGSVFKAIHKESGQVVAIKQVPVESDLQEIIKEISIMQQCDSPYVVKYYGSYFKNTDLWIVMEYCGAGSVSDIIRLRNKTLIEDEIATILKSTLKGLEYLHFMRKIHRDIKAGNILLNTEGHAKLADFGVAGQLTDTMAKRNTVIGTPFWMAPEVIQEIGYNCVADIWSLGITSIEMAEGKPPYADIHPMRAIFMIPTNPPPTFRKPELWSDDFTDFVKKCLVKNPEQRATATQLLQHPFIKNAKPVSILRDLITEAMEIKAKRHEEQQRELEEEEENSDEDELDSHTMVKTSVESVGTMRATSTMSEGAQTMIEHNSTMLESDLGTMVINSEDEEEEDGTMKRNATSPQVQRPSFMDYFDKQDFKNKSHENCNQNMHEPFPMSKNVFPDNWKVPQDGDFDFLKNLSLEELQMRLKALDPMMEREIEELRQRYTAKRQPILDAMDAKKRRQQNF

[2] = target: Serine/threonine-protein kinase pim-1 (Homo sapiens) (UniProt P11309); test: Inhibition of PIM1 (unknown origin) assessed as remaining activity at 1 uM by Kinome scan method relative to control
[3] = target: Casein kinase II subunit alpha (Homo sapiens) (UniProt P68400); test: Inhibition of CSNK2A1 (unknown origin) assessed as remaining activity at 1 uM by Kinome scan method relative to control
How it was run: (§1)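 Active-site-dependent competition-binding profiling (KINOMEscan) at 1 μM against a 468-kinase panel; compound supplied from a 10 mM DMSO stock. Read-out is ctrl% = (test signal − positive control signal)/(negative control signal − positive control signal) × 100. DMSO is the negative control (100%) and a control compound the positive control (0%). Lower ctrl% means tighter binding.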

[4] = system: Epidermal growth factor receptor (Homo sapiens), P00533 [UNDEFINED MUTATION]; test: Inhibition of EGFR L747-E749del/A750P mutant (unknown origin) assessed as remaining activity at 1 uM by Kinome scan method relative to control
[5] = target: Serine/threonine-protein kinase PAK 2 (Homo sapiens) (UniProt Q13177); test: Inhibition of PAK2 (unknown origin) assessed as remaining activity at 1 uM by Kinome scan method relative to control
[6] = target: Leucine-rich repeat serine/threonine-protein kinase 2 (Homo sapiens) (UniProt Q5S007); test: Inhibition of LRRK2 (unknown origin) assessed as remaining activity at 1 uM by Kinome scan method relative to control
[7] = target: Phosphatidylinositol 4,5-bisphosphate 3-kinase catalytic subunit gamma isoform (Homo sapiens, UniProt P48736); test: Inhibition of PIK3CG (unknown origin) assessed as remaining activity at 1 uM by Kinome scan method relative to control
[8] = target: Mitogen-activated protein kinase 9 (Homo sapiens) (UniProt P45984); test: Inhibition of JNK2 (unknown origin) assessed as remaining activity at 1 uM by Kinome scan method relative to control
[9] = target: Serine/threonine-protein kinase DCLK1 (Homo sapiens, UniProt O15075); test: Binding affinity to DCAMKL1 (unknown origin) assessed as dissociation constant
[10] = target: Death-associated protein kinase 3 (Homo sapiens) (UniProt O43293); test: Inhibition of DAPK3 (unknown origin) assessed as remaining activity at 1 uM by Kinome scan method relative to control; how it was run: as §1
HepG2 = test: Inhibition of Flag-tagged MST1 Y101F mutant (unknown origin) in human HepG2 cells assessed as MOB1 phosphorylation level at 0.3 to 10 uM by immunoblot analysis; format: cell-based; conditions: dose 0.3-10 µM
[11] = target: T2, Serine/threonine-protein kinase 4 (Homo sapiens, UniProt Q13043); test: Inhibition of recombinant His-tagged full-length MST1 (unknown origin) expressing in Escherichia coli assessed as MOB1a phosphorylation level incubated for 30 min in the presence of 300 uM ATP by immunoblot analysis
T2 sequence (Q13043 whole entry): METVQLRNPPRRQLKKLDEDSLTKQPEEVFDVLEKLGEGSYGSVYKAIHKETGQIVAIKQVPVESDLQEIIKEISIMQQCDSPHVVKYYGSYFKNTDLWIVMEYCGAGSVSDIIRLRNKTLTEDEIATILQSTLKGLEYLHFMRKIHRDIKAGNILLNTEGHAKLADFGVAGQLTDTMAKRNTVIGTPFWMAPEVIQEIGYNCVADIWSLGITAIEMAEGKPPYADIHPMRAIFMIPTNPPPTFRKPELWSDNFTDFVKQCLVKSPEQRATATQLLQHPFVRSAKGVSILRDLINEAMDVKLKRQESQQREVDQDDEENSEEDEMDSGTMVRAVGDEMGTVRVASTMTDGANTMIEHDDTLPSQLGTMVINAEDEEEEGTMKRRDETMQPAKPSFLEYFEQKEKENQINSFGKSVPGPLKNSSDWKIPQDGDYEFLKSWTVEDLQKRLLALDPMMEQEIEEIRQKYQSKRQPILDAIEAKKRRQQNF

[12] = system: Receptor-type tyrosine-protein kinase FLT3 (Homo sapiens), P36888 [D835H]; test: Inhibition of FLT3 D835H mutant (unknown origin) assessed as remaining activity at 1 uM by Kinome scan method relative to control
[13] = target: Non-receptor tyrosine-protein kinase TYK2 (Homo sapiens, UniProt P29597); test: Inhibition of TYK2 JH2 domain (unknown origin) assessed as remaining activity at 1 uM by Kinome scan method relative to control
[14] = system: Fibroblast growth factor receptor 3 (Homo sapiens), P22607 [G697C]; test: Inhibition of FGFR3 G697C mutant (unknown origin) assessed as remaining activity at 1 uM by Kinome scan method relative to control
[15] = target: Mitogen-activated protein kinase kinase kinase 14 (Homo sapiens) (UniProt Q99558); test: Inhibition of NIK (unknown origin) assessed as remaining activity at 1 uM by Kinome scan method relative to control
[16] = target: Cyclin-dependent kinase 11B (Homo sapiens) (UniProt P21127); test: Inhibition of CDC2L1 (unknown origin) assessed as remaining activity at 1 uM by Kinome scan method relative to control; how it was run: as §1
[17] = system: Tyrosine-protein kinase ABL1 (Homo sapiens), P00519 [H396P]; test: Inhibition of ABL1 H396P mutant (unknown origin) assessed as remaining activity at 1 uM by Kinome scan method relative to control
How it was run: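 Active-site-dependent competition-binding (KINOMEscan) panel of 468 kinases, test compound at 1 μM (from a 10 mM DMSO stock). Read-out is ctrl% = (test signal − positive control signal)/(negative control signal − positive control signal) × 100. DMSO is the negative control (100%) and a control compound is the positive control (0%). Lower ctrl% means tighter binding.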

[18] = target: Mitogen-activated protein kinase 11 (Homo sapiens) (UniProt Q15759); test: Inhibition of P38beta (unknown origin) assessed as remaining activity at 1 uM by Kinome scan method relative to control
Mitogen-activated protein kinase 11 (Homo sapiens), sequence (Q15759 whole entry): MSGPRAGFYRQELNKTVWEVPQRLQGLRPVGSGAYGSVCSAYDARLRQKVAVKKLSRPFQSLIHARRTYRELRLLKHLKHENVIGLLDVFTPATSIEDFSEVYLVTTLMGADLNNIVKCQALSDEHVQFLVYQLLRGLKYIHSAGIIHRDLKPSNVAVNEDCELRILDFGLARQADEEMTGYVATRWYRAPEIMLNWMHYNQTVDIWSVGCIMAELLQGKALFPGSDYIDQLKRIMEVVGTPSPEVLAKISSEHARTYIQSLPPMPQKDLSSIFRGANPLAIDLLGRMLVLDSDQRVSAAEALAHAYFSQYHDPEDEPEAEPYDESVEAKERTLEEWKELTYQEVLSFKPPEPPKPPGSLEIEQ

Phosphatidylinositol 4,5-bisphosphate 3-kinase catalytic subunit gamma isoform, sequence (P48736 whole entry, looked up, canonical isoform): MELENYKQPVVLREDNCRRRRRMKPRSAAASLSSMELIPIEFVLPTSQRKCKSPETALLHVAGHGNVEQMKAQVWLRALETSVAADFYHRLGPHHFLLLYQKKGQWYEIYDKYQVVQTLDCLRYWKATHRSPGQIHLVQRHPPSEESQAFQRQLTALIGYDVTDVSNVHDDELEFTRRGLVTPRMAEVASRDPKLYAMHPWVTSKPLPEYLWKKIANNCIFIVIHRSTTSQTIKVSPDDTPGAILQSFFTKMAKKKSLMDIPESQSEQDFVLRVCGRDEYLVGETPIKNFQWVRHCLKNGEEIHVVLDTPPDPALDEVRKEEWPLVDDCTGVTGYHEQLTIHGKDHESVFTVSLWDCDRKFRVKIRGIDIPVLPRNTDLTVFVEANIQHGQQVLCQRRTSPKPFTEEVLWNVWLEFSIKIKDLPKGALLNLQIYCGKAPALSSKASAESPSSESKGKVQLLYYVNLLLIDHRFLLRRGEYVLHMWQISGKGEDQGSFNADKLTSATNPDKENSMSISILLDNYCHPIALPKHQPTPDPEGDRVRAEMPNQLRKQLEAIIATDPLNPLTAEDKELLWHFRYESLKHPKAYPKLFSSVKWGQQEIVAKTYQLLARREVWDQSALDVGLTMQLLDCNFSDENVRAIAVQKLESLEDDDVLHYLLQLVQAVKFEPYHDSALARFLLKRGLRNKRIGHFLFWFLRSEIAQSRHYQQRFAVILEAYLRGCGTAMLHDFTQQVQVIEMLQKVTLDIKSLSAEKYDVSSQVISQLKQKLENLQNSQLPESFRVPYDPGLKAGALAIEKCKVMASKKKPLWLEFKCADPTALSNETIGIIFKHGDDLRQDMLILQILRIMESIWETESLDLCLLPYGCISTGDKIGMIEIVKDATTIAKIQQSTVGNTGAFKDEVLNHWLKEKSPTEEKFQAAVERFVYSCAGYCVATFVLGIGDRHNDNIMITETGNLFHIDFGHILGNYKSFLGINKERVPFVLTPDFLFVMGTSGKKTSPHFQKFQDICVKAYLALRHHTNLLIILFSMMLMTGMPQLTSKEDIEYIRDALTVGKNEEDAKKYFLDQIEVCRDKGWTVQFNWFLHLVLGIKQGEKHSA
Non-receptor tyrosine-protein kinase TYK2, sequence (P29597 whole entry, the tested form may be a part): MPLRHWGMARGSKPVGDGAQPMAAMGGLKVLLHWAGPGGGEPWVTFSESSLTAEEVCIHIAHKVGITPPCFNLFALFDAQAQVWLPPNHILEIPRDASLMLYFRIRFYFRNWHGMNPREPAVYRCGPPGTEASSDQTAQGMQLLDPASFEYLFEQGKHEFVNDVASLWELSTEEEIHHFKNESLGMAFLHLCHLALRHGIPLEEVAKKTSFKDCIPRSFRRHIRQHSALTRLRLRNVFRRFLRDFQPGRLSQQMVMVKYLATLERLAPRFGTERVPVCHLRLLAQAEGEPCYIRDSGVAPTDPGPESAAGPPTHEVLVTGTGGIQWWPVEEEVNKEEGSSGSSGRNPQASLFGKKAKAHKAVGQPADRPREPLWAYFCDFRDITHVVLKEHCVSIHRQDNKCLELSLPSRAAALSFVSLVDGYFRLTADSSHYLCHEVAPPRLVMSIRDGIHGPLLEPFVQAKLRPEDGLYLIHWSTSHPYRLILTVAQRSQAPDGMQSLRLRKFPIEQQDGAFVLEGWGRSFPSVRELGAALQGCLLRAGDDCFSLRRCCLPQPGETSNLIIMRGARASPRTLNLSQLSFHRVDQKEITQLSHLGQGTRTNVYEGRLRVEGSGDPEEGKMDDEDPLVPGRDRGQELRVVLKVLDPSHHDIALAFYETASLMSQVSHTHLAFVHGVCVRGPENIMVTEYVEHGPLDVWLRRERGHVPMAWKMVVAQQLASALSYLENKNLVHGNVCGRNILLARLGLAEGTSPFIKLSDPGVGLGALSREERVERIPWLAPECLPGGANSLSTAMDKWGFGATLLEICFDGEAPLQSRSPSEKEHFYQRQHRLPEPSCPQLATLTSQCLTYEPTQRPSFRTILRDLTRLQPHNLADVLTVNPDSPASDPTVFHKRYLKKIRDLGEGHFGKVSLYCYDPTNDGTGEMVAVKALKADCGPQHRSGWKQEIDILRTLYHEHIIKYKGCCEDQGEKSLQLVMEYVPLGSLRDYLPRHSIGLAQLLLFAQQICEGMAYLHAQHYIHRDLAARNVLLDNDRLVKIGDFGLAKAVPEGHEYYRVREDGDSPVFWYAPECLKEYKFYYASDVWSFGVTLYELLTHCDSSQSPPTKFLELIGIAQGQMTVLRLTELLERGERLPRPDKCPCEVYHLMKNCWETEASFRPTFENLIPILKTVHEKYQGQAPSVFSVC
Serine/threonine-protein kinase DCLK1, sequence (O15075 whole entry): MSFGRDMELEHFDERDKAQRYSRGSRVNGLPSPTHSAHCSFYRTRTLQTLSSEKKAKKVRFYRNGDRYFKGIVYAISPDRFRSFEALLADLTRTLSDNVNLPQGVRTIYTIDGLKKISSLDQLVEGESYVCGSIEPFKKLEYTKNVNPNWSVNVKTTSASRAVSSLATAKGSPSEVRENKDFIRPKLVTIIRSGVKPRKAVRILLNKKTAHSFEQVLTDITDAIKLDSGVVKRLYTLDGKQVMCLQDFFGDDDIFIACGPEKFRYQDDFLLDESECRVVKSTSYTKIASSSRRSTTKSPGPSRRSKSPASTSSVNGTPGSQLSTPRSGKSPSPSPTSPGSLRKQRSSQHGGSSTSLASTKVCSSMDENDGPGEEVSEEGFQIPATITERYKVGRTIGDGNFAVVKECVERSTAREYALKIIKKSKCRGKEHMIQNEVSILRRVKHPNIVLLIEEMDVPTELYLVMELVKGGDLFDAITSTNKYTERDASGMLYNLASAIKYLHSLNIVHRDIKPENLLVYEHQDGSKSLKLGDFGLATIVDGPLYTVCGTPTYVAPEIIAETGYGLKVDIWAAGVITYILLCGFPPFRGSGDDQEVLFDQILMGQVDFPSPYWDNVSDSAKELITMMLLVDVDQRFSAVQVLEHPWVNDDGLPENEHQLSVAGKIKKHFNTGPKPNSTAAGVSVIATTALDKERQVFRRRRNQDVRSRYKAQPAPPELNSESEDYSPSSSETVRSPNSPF
Fibroblast growth factor receptor 3 (Homo sapiens), P22607 [G697C], sequence (P22607 whole entry G697C): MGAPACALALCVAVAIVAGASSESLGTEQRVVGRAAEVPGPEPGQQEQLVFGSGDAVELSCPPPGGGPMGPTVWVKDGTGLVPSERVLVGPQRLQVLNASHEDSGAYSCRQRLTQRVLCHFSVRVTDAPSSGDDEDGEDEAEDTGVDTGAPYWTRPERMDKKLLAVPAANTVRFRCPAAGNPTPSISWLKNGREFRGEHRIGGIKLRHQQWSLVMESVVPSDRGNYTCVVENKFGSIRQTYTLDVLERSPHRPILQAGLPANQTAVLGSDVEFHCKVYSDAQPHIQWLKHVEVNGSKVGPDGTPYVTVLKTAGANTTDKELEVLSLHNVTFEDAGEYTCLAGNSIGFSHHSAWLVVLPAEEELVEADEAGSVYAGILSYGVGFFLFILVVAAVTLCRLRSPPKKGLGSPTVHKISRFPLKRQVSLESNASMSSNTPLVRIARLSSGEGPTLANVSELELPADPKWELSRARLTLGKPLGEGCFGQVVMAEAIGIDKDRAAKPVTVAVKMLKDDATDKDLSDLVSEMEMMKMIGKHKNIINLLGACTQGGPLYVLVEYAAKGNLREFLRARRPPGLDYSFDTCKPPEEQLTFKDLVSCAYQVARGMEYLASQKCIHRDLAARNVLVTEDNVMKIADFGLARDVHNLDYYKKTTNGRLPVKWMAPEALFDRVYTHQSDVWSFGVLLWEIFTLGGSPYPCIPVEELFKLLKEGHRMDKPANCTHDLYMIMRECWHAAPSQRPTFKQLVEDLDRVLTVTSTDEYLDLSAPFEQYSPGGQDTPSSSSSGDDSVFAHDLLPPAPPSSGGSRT
Mitogen-activated protein kinase 9 (Homo sapiens), sequence (P45984 whole entry, looked up): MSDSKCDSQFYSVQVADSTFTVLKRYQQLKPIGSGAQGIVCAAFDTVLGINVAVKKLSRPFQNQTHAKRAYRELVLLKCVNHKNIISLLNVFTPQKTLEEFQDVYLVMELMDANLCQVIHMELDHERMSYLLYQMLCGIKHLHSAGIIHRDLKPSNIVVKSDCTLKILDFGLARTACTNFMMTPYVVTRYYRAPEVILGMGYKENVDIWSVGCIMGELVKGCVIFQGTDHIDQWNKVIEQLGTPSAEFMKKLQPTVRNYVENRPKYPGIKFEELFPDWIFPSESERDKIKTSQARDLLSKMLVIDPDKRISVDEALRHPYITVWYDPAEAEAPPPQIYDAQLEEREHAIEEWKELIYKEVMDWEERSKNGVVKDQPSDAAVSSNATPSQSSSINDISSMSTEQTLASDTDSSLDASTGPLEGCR
Serine/threonine-protein kinase pim-1 (Homo sapiens), sequence (P11309 whole entry, looked up): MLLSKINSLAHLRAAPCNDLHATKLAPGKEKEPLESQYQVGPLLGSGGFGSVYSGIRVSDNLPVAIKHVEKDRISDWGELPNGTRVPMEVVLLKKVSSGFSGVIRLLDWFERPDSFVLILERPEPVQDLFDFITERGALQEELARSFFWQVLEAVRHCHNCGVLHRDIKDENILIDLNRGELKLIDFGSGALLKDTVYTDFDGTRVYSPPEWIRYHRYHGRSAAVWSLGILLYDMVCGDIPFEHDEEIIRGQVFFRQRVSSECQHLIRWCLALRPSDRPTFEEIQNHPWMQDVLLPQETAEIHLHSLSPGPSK

CN1C(=O)c2sccc2N(C)c2nc(Nc3ccc(S(N)(=O)=O)cc3)ncc21
IC50 [1]: 18.2 nM
Activity [2]: 100%
Activity [3]: 94%
Activity [4]: 100%
Activity [5]: 84%
Activity [6]: 37%
Activity [7]: 0.15%
Activity [8]: 82%
Kd [9]: 25 nM
Activity [10]: 94%
inhibition (HepG2): Active
IC50 [11]: 4040 nM
Activity [12]: 67%
Activity [13]: 71%
Activity [14]: 95%
Activity [15]: 58%
Activity [16]: 85%
Activity [17]: 11%
Activity [18]: 83%

Source: ChEMBL document CHEMBL5705905, “Pharmacological targeting of kinases MST1 and MST2 augments tissue repair and regeneration” (Sci Transl Med, 2016)
